From PubChem
Only some compounds are listed: those with a hit (about 5.2% of all), similar ones and a draw of the others.
core dimer inh = HCV core protein dimerization inhibition | 300,000 tested, 0.33% active | inhibition, % at 5 µM | TR-FRET GST/Flag-core106 dimerization, 1536-well | AID 1899;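 active = inhibition above the mean of all tested compounds plus 3 SD, set per screening campaign, cut at about 45% in these data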
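Assay system: tagged HCV core106 pair (GST and Flag); medium: KF-containing HEPES buffer, pH 7.45, DTT, CHAPS, BSA; also added: Eu donor and XL665 acceptor anti-tag antibodies; dosing: 5 µM single dose; timing: compound-protein-antibody incubation 4 h at 22.5 °C; signal: TR-FRET 671 and 617 nm emission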
ALR H2O2 inh = blocks human ALR sulfhydryl oxidase activity. inhibition, % (no concentration beside the values). 290,000 tested, 3.8% active. purified ALR, DTT oxidation, H2O2 HRP-luminol luminescence;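 active = mean replicate inhibition above about 79%, with every replicate also reaching it, limit read from the data; inconclusive = only one of the two criteria met; inactive = mean below limit and not every replicate reaching it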
Target sequence (P55789 whole entry, looked up): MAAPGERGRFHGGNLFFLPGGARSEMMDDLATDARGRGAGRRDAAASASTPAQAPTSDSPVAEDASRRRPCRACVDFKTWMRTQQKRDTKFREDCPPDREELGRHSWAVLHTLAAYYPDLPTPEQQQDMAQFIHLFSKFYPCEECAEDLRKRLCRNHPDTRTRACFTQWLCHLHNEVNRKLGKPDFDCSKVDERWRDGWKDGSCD
NS3 helicase inh = HCV NS3 helicase inhibition; 290,000 tested, 0.56% active; NS3 helicase DNA unwinding, Cy5 molecular beacon fluorescence; inhibition, % at 10.9 µM;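 active = inhibition above the mean of all tested compounds plus 3 SD, set per campaign, cut at about 35% in these data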;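 also: 0% = DMSO wells and 100% = thioflavine S control wells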
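Material: hepatitis C virus NS3 helicase domain fragment enzyme; measured by: Cy5 fluorescence, 0 and 60 min reads; control set: DMSO and thioflavine S; incubation: 60 min unwinding reaction at 25 °C after ATP addition; read-out basis: % inhibition from 60/0 min fluorescence ratio, DMSO 0%, thioflavine S 100%; repeats: singlicate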
ZTA counter = counter-screen for EBNA-1 inhibitors: inhibitors of Epstein-Barr virus ZTA; P03206; inhibition, % at 11 µM; ZTA-DNA binding, fluorescence polarization; 320,000 tested, 0.15% active; in the data active = inhibition above about 33%
Target sequence (P03206 whole entry, looked up): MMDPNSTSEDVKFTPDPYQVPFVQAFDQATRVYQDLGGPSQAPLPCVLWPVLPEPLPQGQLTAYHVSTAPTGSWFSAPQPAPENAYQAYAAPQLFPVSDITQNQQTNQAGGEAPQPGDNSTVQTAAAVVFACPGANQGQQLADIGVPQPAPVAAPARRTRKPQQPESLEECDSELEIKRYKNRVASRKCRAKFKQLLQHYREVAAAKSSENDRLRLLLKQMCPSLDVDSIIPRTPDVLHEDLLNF
EBNA-1 inhibitor = blocks EBNA-1 binding to DNA. 300,000 tested, 0.34% active. EBNA-1 DNA binding, fluorescence polarization. inhibition, % at 14.8 µM; in the data active = inhibition above about 28%
PfM18AAP inh = PfM18AAP enzyme inhibition; recombinant PfM18AAP, H-Glu-NHMec fluorogenic cleavage; inhibition, % at 7.35 µM; 290,000 tested, 1.2% active; AID 1822;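 active = inhibition above the campaign mean inhibition over all tested compounds plus 3 SD, cut at about 28% in these data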;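 also: 0% = plate median of test compound wells and 100% = 2 mM ZnCl2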
Numbers without * were called inactive; ? = inconclusive; / = no result given.

SMILES | core dimer inh | ALR H2O2 inh | NS3 helicase inh | ZTA counter | EBNA-1 inhibitor | PfM18AAP inh
O=[N+]([O-])c1cccc(N/N=C/c2cc([N+](=O)[O-])ccc2O)c1 | -17 | 96* | 12 | -1 | 2 | 6
COc1ccc(C(=O)N/C(=C\c2cn(S(=O)(=O)N(C)C)c3ccccc23)C(=O)NCCN2CCOCC2)cc1OC | 2 | -1 | -56 | -4 | 1 | 0
COc1ccc(Nc2ncc(C(=O)O)c3ccccc23)cc1 | -5 | -25 | -1 | -8 | -13 | -6
COc1ccccc1NC(=O)c1cnc(SCC(=O)NCC2CCCO2)n(C)c1=O (stereo not given) | 3 | 39 | / | 16 | 9 | /
COc1ccccc1-c1cc(C(=O)Nc2c(C)n(C)n(-c3ccccc3)c2=O)no1 | 2 | 97* | -5 | -11 | 2 | 2
C=CCN1C(=O)c2ccc(C(=O)OCC(=O)Nc3ccc(S(N)(=O)=O)cc3)cc2C1=O | 2 | -13 | / | 7 | 0 | /
Cc1cc(C)n(-c2ccc(C(=O)Nc3nc4ccccc4s3)cc2)n1 | 2 | -4 | -8 | -1 | -7 | 2
CC(=O)Nc1ccc(S(=O)(=O)N2CCC(NC(=O)C(Cc3ccccc3F)NC(C)=O)CC2)cc1 (stereo not given) | / | / | -4 | / | / | 3
CCOC(=O)Cc1csc(NC(=O)Cn2cnc3c2c(=O)n(C)c(=O)n3C)n1 | 8 | -8 | 1 | -15 | -14 | 7
N#Cc1ccc(CSC2=NCCN2)cc1 | 1 | 99* | -1 | 2 | 1 | 13
CCO/C(=C/c1sc2ccc(OC)cc2[n+]1CCCS(=O)(=O)[O-])CC | 0 | 36 | 0 | -21 | -11 | 3
CCc1c(O)nc(SCC(=O)NCc2ccco2)[nH]c1=O | 6 | 98* | 1 | -22 | -5 | -1
COC(C(=O)N/N=C(\C)c1ccc(O)cc1)c1ccccc1 (stereo not given) | -1 | 98* | -1 | -1 | -2 | 1
N#Cc1c2n(c3c(=O)[nH]cnc13)CCCC2 | 2 | 0 | 4 | 7 | 4 | 2
C[C@@H]1O[C@@H](OC[C@H]2O[C@@H](Oc3c(-c4ccc(O)c(O)c4)oc4cc(O)cc(O)c4c3=O)[C@H](O)[C@@H](O)[C@@H]2O)[C@H](O)[C@H](O)[C@H]1O | -9 | 99* | -3 | -1 | 0 | 64*
Cc1cc2c(s1)Nc1ccccc1N=C2N1CCN(C)CC1 | -11 | 94* | 4 | 4 | 1 | 0
Cc1cccc(-n2c(CNC(=O)c3cccc([N+](=O)[O-])c3C)n[nH]c2=S)c1 | 1 | 39 | 6 | -2 | 4 | 30*
Cc1nc(SCC(=O)NCCc2ccc(Cl)cc2)nc(C)c1C | -4 | 3 | 5 | 7 | -1 | 2
Cn1cc(CCC(=O)N2CCCC(N3CCN(c4ccccc4F)CC3)C2)cn1 (stereo not given) | -2 | 4 | 3 | -10 | -2 | 8
Cc1ccc(CN(C)C(=O)CCc2nc3sc4c(c3c(=O)[nH]2)CCCC4)o1 | 17 | 98* | 2 | -8 | -8 | 4
CCc1nn2c(=O)cc(CSCC(=O)Nc3ccccc3F)nc2s1 | -7 | 99* | 4 | 5 | 1 | -2
Nc1ccc2c(c1)N1CCN=C1S2 | 1 | 88* | 11 | 3 | -18 | -11
CC(C)(C)c1nnc(N/N=C/c2ccccc2O)n(N)c1=O | -5 | 27 | 6 | 7 | 2 | 52*
Cn1nnnc1SCC(=O)NC1CCCC1 | 6 | -1 | 2 | -7 | 3 | 0
CC1C(=O)Nc2ccccc2N1C(=O)c1ccc(F)cc1 (stereo not given) | -6 | / | 1 | -19 | -9 | -3
SMILES | core dimer inh | ALR H2O2 inh | NS3 helicase inh | ZTA counter | EBNA-1 inhibitor | PfM18AAP inh
Cc1ccc(N(CC(=O)NCc2ccccc2)C(=O)c2csnn2)c(C)c1 | 1 | 0 | 0 | 13 | -16 | 1
O=C1NC(=O)/C(=C\c2ccsc2)N1 | -3 | -4 | -7 | 5 | -8 | -10
O=C(CSc1nnc(SCc2cccc3ccccc23)s1)Nc1ccc(C(=O)O)cc1 | 17 | 98* | 4 | 9 | 9 | 1
CSCCCNC(=S)Nc1ccc(N2CCOCC2)cc1 | -20 | 95* | 6 | -18 | -4 | 9
CCOc1ccccc1C(=O)Nc1cc2c(cc1N1CCCC1)n(CC)c(=O)n2CC | 8 | 99* | -7 | 7 | 14 | 12
COc1ccc(CNc2ccc3c(c2)nc(C)n3C)cc1 | -13 | 89* | 2 | 7 | 8 | 5
